Measurements as given in ChEMBL document CHEMBL1132975, “2',6'-Dimethylphenoxyacetyl: a new achiral high affinity P(3)-P(2) ligand for peptidomimetic-based HIV protease inhibitors” (J Med Chem, 2000).
pEC50, pIC50, pKi: −log10 of the molar value.

Legend:
[1] = molecular target: T1, Human immunodeficiency virus type 1 protease (Human immunodeficiency virus 1, UniProt Q72874); experiment: In vitro inhibition of HIV-1.
[2] = test system: Human immunodeficiency virus 1; experiment: Effective concentration to inhibit replication of viral strain HIV-1 IIIB in acutely infected C8166T cells; format: functional, organism-based; conditions: Human immunodeficiency virus 1, C8166T
In short: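 HIV-1 IIIB infected C8166 T cells at MOI 0.001 in complete medium, then cultured 3 days with serially diluted inhibitor. Extracellular p24 core antigen was measured by ELISA on pooled supernatants (8 replicas) to give percent inhibition. EC50 came from a nonlinear Hill fit.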

[3] = test system: Human immunodeficiency virus 1; experiment: The binding affinity is evaluated for viral strains HIV-1 IIIB; format: functional, organism-based
[4] = test system: Human immunodeficiency virus 2; experiment: Effective concentration to inhibit replication of viral strain HIV-2 ROD in acutely infected C8166T cells; format: functional, organism-based; conditions: Human immunodeficiency virus 2, C8166T
[5] = Half life for the clearance after intravenous (iv) administration of 1 mg/kg; format: ADME, organism-based; parameters: dose 1 mg/kg, route intravenous; conditions: in vivo
[6] = Oral bioavailability in rat (dose 5 mg/kg); format: ADME, organism-based; conditions: in vivo
[7] = test system: Human immunodeficiency virus 2; experiment: The binding affinity is evaluated for viral strains HIV-2 ROD; format: functional, organism-based
[8] = Area Under the Curve (AUC) for the compound is evaluated after the oral administration at 5 mg/kg.; format: ADME, organism-based; parameters: dose 5 mg/kg, route oral; conditions: in vivo
[9] = Half life for the clearance after intravenous (iv) administration of dose of 1 mg/kg; format: ADME, organism-based; parameters: dose 1 mg/kg, route intravenous; conditions: in vivo
[10] = molecular target: T1, Human immunodeficiency virus type 1 protease; experiment: The inhibitory concentration was evaluated for viral strains HIV-2 ROD using a HIV protease HPLC based assay.
[11] = test system: Human immunodeficiency virus 2; experiment: The binding affinity is evaluated for viral strains HIV-2 ROD.; format: functional, organism-based
[12] = The compound was evaluated for oral bioavailability in the rat at a peroral (po) dose of 5 mg/kg; format: ADME, organism-based; conditions: in vivo
[13] = The plasma concentration is evaluated after oral administration of 5 mg/kg; format: ADME, organism-based; parameters: dose 5 mg/kg, route oral
[14] = The plasma concentration is evaluated after oral administration a dose of 5 mg/kg; format: ADME, organism-based; parameters: dose 5 mg/kg, route oral

SMILES	pIC50 [1]	pEC50 [2]	also measured
Cc1cccc(C)c1OCC(=O)N[C@@H](Cc1ccccc1)[C@H](O)CN1C[C@H]2CCCC[C@H]2C[C@H]1C(=O)NC(C)(C)C	8.08	7.00	–
Cc1cccc(C)c1OCC(=O)N[C@@H](Cc1ccccc1)[C@H](O)CN1CC[C@@H](Sc2ccncc2)C[C@H]1C(=O)NC(C)(C)C	–	8.70	pKi [3]: 11.22; pEC50 [4]: 8.52; half-life [5]: 24 min; bioavailability [6]: 61%; pKi [7]: 10.64; AUC [8]: 1.77 µM·h
CC(C)(C)NC(=O)[C@@H]1C[C@H](OCc2ccncc2)CCN1C[C@@H](O)[C@H](Cc1ccccc1)NC(=O)CSc1ccccc1	5.38	–	–
Cc1cccc(C)c1CCC(=O)N[C@@H](Cc1ccccc1)[C@H](O)CN1CC[C@@H](OCc2ccncc2)C[C@H]1C(=O)NC(C)(C)C	5.62	–	–
Cc1cccc(C)c1OC(C)C(=O)N[C@@H](Cc1ccccc1)[C@H](O)CN1CC[C@@H](OCc2ccncc2)C[C@H]1C(=O)NC(C)(C)C (stereo not given in full)	7.70	–	–
CC(C)(C)NC(=O)[C@@H]1C[C@H](OCc2ccncc2)CCN1C[C@@H](O)[C@H](Cc1ccccc1)NC(=O)O[C@@H]1CCOC1	6.59	–	–
CC(C)(C)NC(=O)[C@@H]1C[C@H](OCc2ccncc2)CCN1C[C@@H](O)[C@H](Cc1ccccc1)NC(=O)OCc1ccccc1	6.40	–	–
Cc1ccccc1CCC(=O)N[C@@H](Cc1ccccc1)[C@H](O)CN1CC[C@@H](OCc2ccncc2)C[C@H]1C(=O)NC(C)(C)C	5.60	–	–
Cc1ccccc1COC(=O)N[C@@H](Cc1ccccc1)[C@H](O)CN1CC[C@@H](OCc2ccncc2)C[C@H]1C(=O)NC(C)(C)C	6.68	–	–
Cc1cc(S[C@@H]2CCN(C[C@@H](O)[C@H](Cc3ccccc3)NC(=O)COc3c(C)cccc3C)[C@H](C(=O)NC(C)(C)C)C2)nc(C)n1	8.82	9.00	half-life [9]: 102 min; bioavailability [6]: 29%; AUC [8]: 1.67 µM·h
CC(C)(C)NC(=O)[C@@H]1C[C@H](OCc2ccncc2)CCN1C[C@@H](O)[C@H](Cc1ccccc1)NC(=O)CCCc1ccccc1	< 4.70	–	–
CC(C)[C@H](NC(=O)c1ccc2ccccc2n1)C(=O)N[C@@H](Cc1ccccc1)[C@H](O)CN1CC[C@@H](OCc2ccncc2)C[C@H]1C(=O)NC(C)(C)C	–	8.30	pKi [3]: 10.51; pEC50 [4]: 7.60; pIC50 [10]: 8.00; pKi [11]: 9.89
Cc1cccc(C)c1COC(=O)N[C@@H](Cc1ccccc1)[C@H](O)CN1CC[C@@H](OCc2ccncc2)C[C@H]1C(=O)NC(C)(C)C	6.38	–	–
CC(C)(C)NC(=O)[C@@H]1C[C@H](OCc2ccncc2)CCN1C[C@@H](O)[C@H](Cc1ccccc1)NC(=O)/C=C/c1ccccc1	4.96	–	–
Cc1ccccc1OCC(=O)N[C@@H](Cc1ccccc1)[C@H](O)CN1CC[C@@H](OCc2ccncc2)C[C@H]1C(=O)NC(C)(C)C	6.92	–	–
Cc1cccc(C)c1OCC(=O)N[C@@H](Cc1ccccc1)[C@H](O)CN1CC[C@@H](SCc2ccncc2)C[C@H]1C(=O)NC(C)(C)C	8.74	8.40	half-life [5]: 42 min; bioavailability [12]: 22%; AUC [8]: 1.71 µM·h; Cmax [13]: 1660 nM
CC(C)(C)NC(=O)[C@@H]1C[C@H](OCc2ccncc2)CCN1C[C@@H](O)[C@H](Cc1ccccc1)NC(=O)CCc1ccccc1	5.85	–	–
Cc1c(O)cccc1C(=O)N[C@@H](Cc1ccccc1)[C@H](O)CN1CC[C@@H](OCc2ccncc2)C[C@H]1C(=O)NC(C)(C)C	7.92	7.49	–
CC(C)(C)NC(=O)[C@@H]1C[C@H](OCc2ccncc2)CCN1C[C@@H](O)[C@H](Cc1ccccc1)NC(=O)COc1ccccc1	5.96	–	–
Cc1cccc(C)c1OCC(=O)N[C@@H](Cc1ccccc1)[C@H](O)CN(CC(C)C)S(=O)(=O)c1ccc(N)cc1	8.59	7.70	–
Cc1cccc(C)c1OCC(=O)N[C@@H](Cc1ccccc1)[C@H](O)CN1CC[C@@H](SCc2cccnc2)C[C@H]1C(=O)NC(C)(C)C	8.77	8.22	half-life [5]: 30 min; bioavailability [6]: 37%; Cmax [14]: 2320 nM; AUC [8]: 3.26 µM·h
Cc1cccc(C)c1OCC(=O)N[C@@H](Cc1ccccc1)[C@H](O)CN1CC[C@@H](OCc2ccncc2)C[C@H]1C(=O)NC(C)(C)C	8.15	7.62	–
